Published values collected from several papers.
Each line is one published result; the experiments were not run side by side.
Target: Ephrin type-A receptor 3 (EPHA3, Homo sapiens, UniProt P29320)
One construct used (P29320 1-983): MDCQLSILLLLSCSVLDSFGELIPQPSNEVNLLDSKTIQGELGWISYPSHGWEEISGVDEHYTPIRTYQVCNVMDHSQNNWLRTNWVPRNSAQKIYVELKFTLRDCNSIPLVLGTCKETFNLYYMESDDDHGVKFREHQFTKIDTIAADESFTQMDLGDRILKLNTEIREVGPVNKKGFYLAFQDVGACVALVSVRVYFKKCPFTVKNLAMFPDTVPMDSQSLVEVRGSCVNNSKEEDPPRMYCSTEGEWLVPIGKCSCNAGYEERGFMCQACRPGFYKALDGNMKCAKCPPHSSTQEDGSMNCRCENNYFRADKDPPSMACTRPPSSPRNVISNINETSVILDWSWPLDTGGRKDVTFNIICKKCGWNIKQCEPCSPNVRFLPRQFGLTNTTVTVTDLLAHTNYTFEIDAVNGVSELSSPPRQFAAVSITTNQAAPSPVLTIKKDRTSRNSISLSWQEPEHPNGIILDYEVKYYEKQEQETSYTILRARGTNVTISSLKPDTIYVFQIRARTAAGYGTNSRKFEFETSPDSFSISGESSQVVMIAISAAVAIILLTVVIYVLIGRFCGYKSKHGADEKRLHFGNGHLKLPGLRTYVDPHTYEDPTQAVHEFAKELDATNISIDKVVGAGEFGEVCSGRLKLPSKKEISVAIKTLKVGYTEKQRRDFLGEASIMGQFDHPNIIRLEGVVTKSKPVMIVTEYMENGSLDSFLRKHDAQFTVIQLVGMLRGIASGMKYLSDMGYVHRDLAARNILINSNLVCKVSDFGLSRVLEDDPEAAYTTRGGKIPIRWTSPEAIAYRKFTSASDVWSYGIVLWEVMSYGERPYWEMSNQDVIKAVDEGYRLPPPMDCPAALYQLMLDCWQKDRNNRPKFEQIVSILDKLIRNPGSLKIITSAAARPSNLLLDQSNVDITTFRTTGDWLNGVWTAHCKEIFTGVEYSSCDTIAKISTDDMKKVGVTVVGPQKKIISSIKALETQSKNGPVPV

| Compound | effect on | action | technique | tested at | measurement | value |
| --- | --- | --- | --- | --- | --- | --- |
| Cc1nc(N2CC[C@@H](O)C2)ncc1-c1cc(C(F)(F)F)cc2[nH]ncc12 | cell-free assay | – | competition with immobilised ligand | 1 µM | remaining binding | 94% |
| CCN(CC)CCNC(=O)c1c(C)[nH]c(/C=C2\C(=O)Nc3ccc(F)cc32)c1C | cell-free assay | – | – | 0.5 µM | remaining signal | 84% |
| CC(C)(C)c1nc(-c2cccc(NS(=O)(=O)c3c(F)cccc3F)c2F)c(-c2ccnc(N)n2)s1 | enzyme activity | inhibitor | radiometric | 1 µM | remaining activity | 91% |
| CNC(=O)Nc1ccc2c(c1)CC[C@@]21OC(=O)N(CC(=O)N(Cc2ccc(F)cc2)[C@@H](C)C(F)(F)F)C1=O | cell-free assay | – | competition with immobilised ligand | 1 µM | remaining binding | 100% |
| CN(c1nccc(-c2cnn3ncccc23)n1)C1CC1 | binding | – | – | 1 µM | remaining binding | 100% |
| O=C1NC(=O)c2cc(Nc3ccc(F)cc3)c(Nc3ccc(F)cc3)cc21 | cell-free assay | – | – | 0.5 µM | remaining signal | 96.6% |
| Cc1ccc(Nc2nccc(N(C)c3ccc4c(C)n(C)nc4c3)n2)cc1S(N)(=O)=O | enzyme activity | inhibitor | – | 10 µM | inhibition | 30% |
| CCCOc1ccc(OC)c(F)c1C(=O)c1ccc(C(=O)N[C@@H]2CNC[C@H]2NC(=O)c2ccc3[nH]ncc3c2)cc1 | enzyme activity | inhibitor | – | 10 µM | remaining activity | 61% |
| Cc1ccc(NC(=O)c2ccc(C)c(C(F)(F)F)c2)cc1C#Cc1nn(C2CCC(O)CC2)c2ncnc(N)c12 (centres unmarked) | cell-free assay | – | – | 10 µM | remaining signal | 3% |
| CN(C)C1CCN(CC#Cc2nn(C3CCCC3)c3nc(NCc4ccccc4)ncc23)C1 (centres unmarked) | enzyme activity | inhibitor | FRET | 10 µM | inhibition | -3% |
| O=C(NCCCC1CCCCC1)c1ccc(CNC(=O)c2cnn(-c3ccccc3)c2C(F)(F)F)cc1 | cell-free assay | – | competition with immobilised ligand | 0.1 µM | remaining binding | 91% |
| Nc1ncnc2occ(-c3ccc(NC(=O)Nc4cc(C(F)(F)F)ccc4F)cc3)c12 | cell-free assay | – | – | 20 µM | remaining signal | 16% |
| N#CC1(c2ccccn2)CCN(Cc2cc(C(=O)N3CCCC3)c(=O)n3ccccc23)CC1 | cell-free assay | – | competition with immobilised ligand | 1 µM | remaining binding | 100% |
| CCCS(=O)(=O)Nc1ccc(F)c(C(=O)c2c[nH]c3ncc(-c4ccc(Cl)cc4)cc23)c1F | enzyme activity | inhibitor | – | 1 µM | inhibition | < 10% |
| Cc1cnc(NC2CCOCC2)nc1-n1cnc(C(=O)NC(CN)c2cc(F)cc(Cl)c2)c1 (centres unmarked) | enzyme activity | inhibitor | radiometric | 1 µM | remaining activity | 123% |
| O=C(NC[C@@H]1[C@H]2CN(C(=O)OCc3cc(C(F)(F)F)cc(C(F)(F)F)c3)C[C@@H]12)c1ccc2[nH]nnc2c1 | cell-free assay | – | competition with immobilised ligand | 1 µM | remaining binding | 100% |
| CNC(=O)c1cc(Oc2ccc(NC(=O)Nc3ccc(Cl)c(C(F)(F)F)c3)cc2)ccn1 | enzyme activity | inhibitor | – | 10 µM | inhibition | 95% |
| CS(=O)(=O)CCNCc1ccc(-c2ccc3ncnc(Nc4ccc(OCc5cccc(F)c5)c(Cl)c4)c3c2)o1 | cell-free assay | – | – | 0.5 µM | remaining signal | 98.2% |
| COc1cccc(CNC(=O)c2nc3scc(COCc4ccc(C(=O)O)cc4)c3c(=O)[nH]2)c1 | cell-free assay | – | competition with immobilised ligand | 1 µM | remaining binding | 91.3% |
| Nc1nc(Nc2ccc(S(N)(=O)=O)cc2)nn1C(=O)c1c(F)cccc1F | cell-free assay | – | – | 0.5 µM | remaining signal | 107% |
| COc1cc(Cl)c(C(=O)N[C@@H](CN[C@H]2CC[C@@H](N)CC2)Cc2ccc(C#N)cc2)cc1-c1ccc(CN[C@H](C)c2ccc(C)cc2)o1 | enzyme activity | inhibitor | – | 1 µM | remaining activity | 69% |
| COc1ccc2c(c1)O[C@@H](c1ccc(OC)c(OC)c1)C[C@H]2NC(=O)C1(c2ccc3c(c2)OC(F)(F)O3)CC1 | cell-free assay | – | competition with immobilised ligand | 1 µM | remaining binding | 91% |
| O=C(Nc1cnn(-c2csc(C(=O)NC3COC3)c2)c1)Nc1c(F)cccc1Cl | enzyme activity | inhibitor | – | 5 µM | remaining activity | 96.1% |
